Measurements from ChEMBL document CHEMBL1154263, “Gamma-lactones and ent-eudesmane sesquiterpenes from the endophytic fungus Eutypella sp. BCC 13199” (J Nat Prod, 2009).
The source made the active and inactive calls. The calls are words filed in the database; no cut-off is given here.

Experiments:
NCI-H187 = test: Cytotoxicity against human NCI-H187 cells by resazurin microplate assay; assay type: functional, cell-based
Method in brief: (§1)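 Resazurin microplate assay on human tumour cell lines: KB (oral epidermoid carcinoma), MCF-7 (breast cancer) and NCI-H187 (small-cell lung cancer).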

MCF7 = test: Cytotoxicity against human MCF7 cells by resazurin microplate assay; assay type: functional, cell-based; method in brief: as §1
KB = test: Cytotoxicity against human KB cells by resazurin microplate assay; assay type: functional, cell-based; method in brief: as §1
Vero = test: Cytotoxicity against african green monkey Vero cells after 8 days by green fluorescent protein microplate assay; assay type: cell-based; conditions: Chlorocebus sabaeus, 192 h
Method in brief: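 Vero cells (African green monkey kidney fibroblasts); cytotoxicity read by green fluorescent protein microplate assay (GFPMA).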

Plasmodium falciparum = test: Antimalarial activity against Plasmodium falciparum K1; assay type: functional, organism-based
[1] = tested on: Mycobacterium tuberculosis; test: Antituberculosis activity against Mycobacterium tuberculosis H37Ra; assay type: functional, organism-based
Candida albicans = test: Antifungal activity against Candida albicans; assay type: functional, organism-based
Pyricularia grisea = test: Antifungal activity against Magnaporthe grisea; assay type: functional, organism-based

SMILES: C=C1CCC(=O)[C@@]2(C)CC[C@H](C(C)(C)O)C[C@H]12
- IC50 (NCI-H187): 11 µM
- IC50 (MCF7): 20 µM
- IC50 (KB): 32 µM
- IC50 (Vero): 32 µM
- Activity (Plasmodium falciparum): inactive
- Activity [1]: inactive
- Activity (Candida albicans): inactive
- Activity (Pyricularia grisea): inactive

SMILES: C=C1CC[C@H](O)[C@@]2(C)CC[C@H](C(C)(C)O)C[C@H]12
- IC50 (NCI-H187): > 210 µM
- IC50 (MCF7): > 210 µM
- IC50 (KB): > 210 µM
- IC50 (Vero): > 210 µM
- Activity (Plasmodium falciparum): inactive
- Activity [1]: inactive
- Activity (Candida albicans): inactive
- Activity (Pyricularia grisea): inactive

SMILES: COc1cccc2c1C(=O)c1c(O)c3c(c(O)c1C2=O)C[C@@](O)(C(=O)CO)C[C@@H]3O[C@H]1C[C@H](N)[C@H](O)[C@H](C)O1 [DOXORUBICIN]
- IC50 (NCI-H187): 0.25 µM
- IC50 (KB): 0.28 µM

SMILES: Cc1c2ccncc2c(C)c2c1[nH]c1ccccc12 [ELLIPTECINE]
- IC50 (NCI-H187): 3.6 µM
- IC50 (KB): 2.5 µM
- IC50 (Vero): 5.5 µM

SMILES: O=C/C=C/C=C1/C(=O)O[C@H](/C=C/CO)[C@H]1O [EUTYPELLIN A]
- IC50 (NCI-H187): 12 µM
- IC50 (MCF7): 84 µM
- IC50 (KB): 38 µM
- IC50 (Vero): 88 µM
- Activity (Plasmodium falciparum): inactive
- Activity [1]: inactive
- Activity (Candida albicans): inactive
- Activity (Pyricularia grisea): inactive

SMILES: O=C1O[C@H](/C=C/CO)[C@@H](O)/C1=C\C=C\CO [EUTYPELLIN B]
- IC50 (NCI-H187): 206 µM
- IC50 (MCF7): > 221 µM
- IC50 (KB): 144 µM
- IC50 (Vero): > 221 µM
- Activity (Plasmodium falciparum): inactive
- Activity [1]: inactive
- Activity (Candida albicans): inactive
- Activity (Pyricularia grisea): inactive
